Legend:
[1] = biological target: T1, G-protein coupled receptor 55 (Homo sapiens, UniProt Q9Y2T6); assay: Antagonist activity at human GPR55 expressed in CHO cells assessed as inhibition of lysophosphotidylinositol-induced beta-arrestin recruitment at 10 uM preincubated for 30 mins followed by lysophosphotidylinositol induction by beta-galactosidase reporter gene assay relative to control; assay type: functional, cell-based
Summary of the method: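 Human GPR55 PathHunter CHO cells were preincubated 30 min with compound, then stimulated with LPI (final 1 µM). After 90 min, detection reagent was added and luminescence read 60 min later. Screening was at 10 µM; full concentration-inhibition curves were run for selected compounds to give IC50.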

[2] = biological target: T1, G-protein coupled receptor 55; assay: Agonist activity at human GPR55 expressed in CHO cells assessed as induction of beta-arrestin recruitment at 10 uM after 90 mins by beta-galactosidase reporter gene assay relative to lysophosphotidylinositol; assay type: functional, cell-based
Summary of the method: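 Human GPR55 PathHunter CHO cells, 20000 cells/well seeded the day before, received test compound at 10 µM (final DMSO ≤1%) for 90 min. Detection reagent was then added and luminescence read after 60 min. Signal was normalized to that of 1 µM LPI.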

[3] = biological target: G protein-coupled receptor GPR35 (Rattus norvegicus) (UniProt Q33BM1); assay: Agonist activity at rat GPR35 expressed in CHO cells assessed as induction of beta-arrestin recruitment at 10 uM after 90 mins by beta-galactosidase reporter gene assay; assay type: cell-based
Sequence of G protein-coupled receptor GPR35 (Rattus norvegicus) (Q33BM1 as listed by the source): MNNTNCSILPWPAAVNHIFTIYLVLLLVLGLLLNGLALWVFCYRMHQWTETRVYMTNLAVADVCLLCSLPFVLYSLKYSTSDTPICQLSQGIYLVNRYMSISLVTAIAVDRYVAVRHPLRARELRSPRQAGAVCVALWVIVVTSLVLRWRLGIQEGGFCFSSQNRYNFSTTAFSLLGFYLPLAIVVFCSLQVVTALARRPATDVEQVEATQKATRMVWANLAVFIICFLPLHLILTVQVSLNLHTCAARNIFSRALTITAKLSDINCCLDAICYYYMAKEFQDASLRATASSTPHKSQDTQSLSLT
Summary of the method: (§1)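 Rat GPR35 expressed by transfecting a parental CHO β-arrestin-EA line; cells seeded at 20000/well the day before. Compounds (final DMSO ≤1%) were incubated 90 min, followed by detection reagent and a luminescence read after 60 min.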

[4] = biological target: G-protein coupled receptor 35 (Mus musculus) (UniProt Q9ES90); assay: Agonist activity at mouse GPR35 expressed in CHO cells assessed as induction of beta-arrestin recruitment at 10 uM after 90 mins by beta-galactosidase reporter gene assay; assay type: cell-based
Sequence of G-protein coupled receptor 35 (Mus musculus) (Q9ES90 whole entry): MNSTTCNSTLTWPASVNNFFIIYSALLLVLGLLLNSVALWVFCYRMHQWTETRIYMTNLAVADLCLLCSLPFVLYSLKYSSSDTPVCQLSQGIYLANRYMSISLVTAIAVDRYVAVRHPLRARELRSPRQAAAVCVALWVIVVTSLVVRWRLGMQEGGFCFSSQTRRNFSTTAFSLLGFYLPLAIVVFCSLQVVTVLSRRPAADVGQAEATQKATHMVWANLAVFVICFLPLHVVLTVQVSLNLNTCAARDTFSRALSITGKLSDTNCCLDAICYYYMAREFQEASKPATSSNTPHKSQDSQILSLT
Summary of the method: (§2)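 Mouse GPR35 introduced by transfection into a CHO β-arrestin-EA line; 20000 cells/well plated the day prior. After 90 min of compound exposure (final DMSO ≤1%), detection reagent was added and luminescence read after 60 min.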

[5] = biological target: T2, G-protein coupled receptor 35 (Homo sapiens, UniProt Q9HC97); assay: Agonist activity at human GPR35 expressed in CHO cells assessed as induction of beta-arrestin recruitment at 10 uM after 90 mins by beta-galactosidase reporter gene assay relative to zaprinast; assay type: cell-based
T2 sequence (Q9HC97 whole entry, the tested form may be a part): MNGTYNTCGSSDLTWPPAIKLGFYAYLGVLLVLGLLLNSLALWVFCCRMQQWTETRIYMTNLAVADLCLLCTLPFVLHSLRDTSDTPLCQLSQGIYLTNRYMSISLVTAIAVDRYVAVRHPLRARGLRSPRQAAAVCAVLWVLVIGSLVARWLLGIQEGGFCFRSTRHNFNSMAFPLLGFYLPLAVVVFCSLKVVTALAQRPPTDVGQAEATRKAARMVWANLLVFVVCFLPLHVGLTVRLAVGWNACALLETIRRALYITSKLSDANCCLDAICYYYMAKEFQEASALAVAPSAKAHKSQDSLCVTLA
Summary of the method: (§3)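 PathHunter enzyme-fragment complementation in CHO cells stably expressing β-arrestin-EA and tagged human GPR35, seeded at 20000 cells/well the day before. DMSO dilutions were further diluted 1:10 (final DMSO ≤1%). Cells were incubated 90 min, then detection reagent was added and luminescence read after 60 min.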

[6] = biological target: T2, G-protein coupled receptor 35; assay: Agonist activity at human GPR35 expressed in CHO cells assessed as induction of beta-arrestin recruitment after 90 mins by beta-galactosidase reporter gene assay; assay type: cell-based; summary of the method: as §3
[7] = biological target: G protein-coupled receptor GPR35 (Rattus norvegicus) (UniProt Q33BM1); assay: Agonist activity at rat GPR35 expressed in CHO cells assessed as induction of beta-arrestin recruitment at 10 uM after 90 mins by beta-galactosidase reporter gene assay relative to zaprinast; assay type: cell-based; summary of the method: as §1
[8] = biological target: G protein-coupled receptor GPR35 (Rattus norvegicus, UniProt Q33BM1); assay: Agonist activity at rat GPR35 expressed in CHO cells assessed as induction of beta-arrestin recruitment after 90 mins by beta-galactosidase reporter gene assay; assay type: cell-based; summary of the method: as §1
Sequence of G protein-coupled receptor GPR35 (Q33BM1 whole entry): as the sequence (Q33BM1 as listed by the source) above

[9] = biological target: G-protein coupled receptor 35 (Mus musculus, UniProt Q9ES90); assay: Agonist activity at mouse GPR35 expressed in CHO cells assessed as induction of beta-arrestin recruitment after 90 mins by beta-galactosidase reporter gene assay; assay type: cell-based; summary of the method: as §2
Sequence of G-protein coupled receptor 35 (Mus musculus, UniProt Q9ES90) (Q9ES90 whole entry): as the sequence (Q9ES90 whole entry) above

[10] = biological target: T2, G-protein coupled receptor 35; assay: Agonist activity at human GPR35b expressed in CHO cells assessed as induction of beta-arrestin recruitment at 10 uM after 90 mins by beta-galactosidase reporter gene assay relative to zaprinast; assay type: cell-based
Summary of the method: (§4)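 CHO β-arrestin-EA parental line transfected with human GPR35b, seeded at 20000 cells/well the day before. Compounds in DMSO were diluted 1:10 in medium or PBS (final DMSO ≤1%). After 90 min of incubation, detection reagent was added and luminescence measured 60 min later. Screening was at 10 µM.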

[11] = biological target: T2, G-protein coupled receptor 35; assay: Agonist activity at human GPR35b expressed in CHO cells assessed as induction of beta-arrestin recruitment after 90 mins by beta-galactosidase reporter gene assay; assay type: cell-based; summary of the method: as §4

T1 sequence (Q9Y2T6 whole entry): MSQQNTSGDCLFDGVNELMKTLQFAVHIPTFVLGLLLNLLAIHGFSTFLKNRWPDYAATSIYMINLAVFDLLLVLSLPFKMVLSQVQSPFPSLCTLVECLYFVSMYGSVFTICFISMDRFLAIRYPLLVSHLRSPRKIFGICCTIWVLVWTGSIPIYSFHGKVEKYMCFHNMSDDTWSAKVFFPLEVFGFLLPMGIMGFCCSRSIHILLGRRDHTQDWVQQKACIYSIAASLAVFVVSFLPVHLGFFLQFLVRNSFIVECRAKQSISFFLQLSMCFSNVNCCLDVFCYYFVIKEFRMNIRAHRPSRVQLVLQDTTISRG

SMILES	inhibition [1] [%]	Activity [2] [%]	Activity [3] [%]	Activity [4] [%]	Emax [5] [%]	EC50 [6] [nM]	Emax [7] [%]	EC50 [8] [nM]	EC50 [9] [nM]	Emax [10] [%]	EC50 [11] [nM]
O=C(Nc1cccc2c(=O)cc(C(=O)O)oc12)c1ccccc1	24	3	39	13	107	4910	–	–	–	–	–
Cc1ccc(C(=O)Nc2cccc3c(=O)cc(C(=O)O)oc23)cc1	16	6	43	43	104	1380	–	–	–	–	–
O=C(Nc1cc(Cl)cc2c(=O)cc(C(=O)O)oc12)c1ccccc1	23	20	–	31	115	430	65	2840	–	–	–
O=C(Nc1cc(Cl)cc2c(=O)cc(C(=O)O)oc12)c1ccc([N+](=O)[O-])cc1	14	8	–	18	130	1710	115	3140	–	–	–
O=C(Nc1cccc2c(=O)cc(C(=O)O)oc12)c1cccc([N+](=O)[O-])c1	20	12	32	26	112	6970	–	–	–	–	–
CCCOc1ccccc1-c1nc2nn[nH]c2c(=O)[nH]1 [ZAPRINAST]	–	–	–	–	–	–	–	61.1	1600	–	–
O=C(Nc1cc(Br)cc2c(=O)cc(C(=O)O)oc12)c1ccc2c(c1)OCO2	46	9	–	34	107	59.9	86	2050	–	118	128
COc1ccc(C(=O)Nc2cc(F)cc3c(=O)cc(C(=O)O)oc23)cc1	34	7	–	30	123	112	78	1760	–	113	143
Cc1cccc(C(=O)Nc2cc(Br)cc3c(=O)cc(C(=O)O)oc23)c1	46	-8	–	27	138	842	79	2080	–	111	699
N#Cc1ccc(C(=O)Nc2cc(Br)cc3c(=O)cc(C(=O)O)oc23)cc1	38	0	–	41	108	399	99	2260	–	–	–
Cc1cccc(C(=O)Nc2cc(Cl)cc3c(=O)cc(C(=O)O)oc23)c1	40	4	–	31	102	1220	92	2100	–	–	–
O=C(O)c1cc(=O)c2cc(F)cc(NC(=O)c3ccc(Cl)cc3Cl)c2o1	18	-8	46	24	113	17	–	–	–	110	20.5
O=C(Nc1cc(Br)cc2c(=O)cc(C(=O)O)oc12)c1ccccc1	21	23	–	40	110	303	75	2750	–	–	–
COC(=O)CC(=O)Nc1cccc2c(=O)cc(C(=O)O)oc12	31	-4	–	15	87	20200	89	6650	–	–	–
CCOc1ccc(C(=O)Nc2cc(Br)cc3c(=O)cc(C(=O)O)oc23)cc1	39	-1	–	36	99	634	74	1360	–	–	–
Nc1cc(Br)cc2c(=O)cc(C(=O)O)oc12	17	4	40	18	84	12600	–	–	–	–	–

SMILES	inhibition [1] [%]	Activity [2] [%]	Activity [3] [%]	Activity [4] [%]	Emax [5] [%]	EC50 [6] [nM]	Emax [7] [%]	EC50 [8] [nM]	EC50 [9] [nM]	Emax [10] [%]	EC50 [11] [nM]
COc1ccc(C(=O)Nc2cc(Cl)cc3c(=O)cc(C(=O)O)oc23)cc1	47	-2	–	34	110	16.8	86	1830	–	125	28.6
O=C(O)c1cc(=O)c2cccc([N+](=O)[O-])c2o1	32	-6	38	4	101	46300	–	–	–	–	–
CC(=O)Nc1cccc2c(=O)cc(C(=O)O)oc12	–	1	31	3	91	24100	–	–	–	–	–
CCC(=O)Nc1cccc2c(=O)cc(C(=O)O)oc12	16	15	30	12	119	13400	–	–	–	–	–
O=C(Nc1cc(Br)cc2c(=O)cc(C(=O)O)oc12)c1ccc(Cl)cc1	40	12	47	27	115	25.1	–	–	–	130	40.5
O=C(Nc1cc(Br)cc2c(=O)cc(C(=O)O)oc12)c1ccc(Cl)c(Cl)c1	47	16	–	29	110	15.4	62	3250	–	109	27.2
O=C(Nc1cc(F)cc2c(=O)cc(C(=O)O)oc12)c1ccc(Cl)c(Cl)c1	54	3	–	37	131	117	80	2650	–	136	106
Cc1cccc(C(=O)Nc2cccc3c(=O)cc(C(=O)O)oc23)c1	25	10	–	18	70	5440	71	2750	–	–	–
O=C(Nc1cccc2c(=O)cc(C(=O)O)oc12)c1ccc(C(F)(F)F)cc1	5	1	38	23	81	15500	–	–	–	–	–
O=C(O)c1cc(=O)c2cc(Br)cc(NC(=O)c3ccc(Cl)cc3Cl)c2o1	43	10	32	12	110	16.4	–	–	–	116	34.6
CCOC(=O)c1cc(=O)c2cc(F)cc(NC(=O)c3ccc(OC)cc3)c2o1	26	-1	1	7	80	112	–	–	–	–	–
O=C(Cc1ccccc1)Nc1cccc2c(=O)cc(C(=O)O)oc12	26	-11	47	19	107	8960	–	–	–	–	–
O=C(O)c1cc(=O)c2cccc(NC(=O)C3CCCCC3)c2o1	16	17	–	38	118	4200	79	1200	–	–	–
O=C(Nc1cccc2c(=O)cc(C(=O)O)oc12)c1ccc(Br)cc1	9	8	49	28	122	804	–	–	–	113	678
O=C1N/C(=N/c2ccccc2F)S/C1=C\c1ccc(C(=O)O)cc1	–	–	–	–	–	–	–	8000	17000	–	–
O=C(O)c1cc(=O)c2cc(F)cc(NC(=O)c3cccc(Cl)c3Cl)c2o1	40	5	–	–	106	382	82	3130	–	104	873
